Results as given in ChEMBL document CHEMBL4130432, “Lipid Peroxidation and Cyclooxygenase Enzyme Inhibitory Compounds from Prangos haussknechtii” (J Nat Prod, 2017).

How the values were obtained:
[1] = Antioxidant activity assessed as inhibition of ferrous chloride-induced lipid peroxidation in […] labelled SLPC large unilamellar vesicle measured over 21 mins by fluorescence assay; type: functional
In short: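 Vesicle model: large unilamellar vesicles carrying the fluorescent probe 3-[p-(6-phenyl)-1,3,5-hexatrienyl]phenylpropionic acid. Lipid peroxidation was followed by the emitted fluorescence on a fluorometer. Values are 50% inhibitory concentrations, expressed as mean ± SEM (n = 2).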

[2] = target: T1, Prostaglandin G/H synthase 1 (Ovis aries, UniProt P05979); experiment: Inhibition of ovine COX1 using arachidonic acid as substrate pretreated for 3 mins followed by substrate addition measured immediately
T1 sequence (P05979 whole entry): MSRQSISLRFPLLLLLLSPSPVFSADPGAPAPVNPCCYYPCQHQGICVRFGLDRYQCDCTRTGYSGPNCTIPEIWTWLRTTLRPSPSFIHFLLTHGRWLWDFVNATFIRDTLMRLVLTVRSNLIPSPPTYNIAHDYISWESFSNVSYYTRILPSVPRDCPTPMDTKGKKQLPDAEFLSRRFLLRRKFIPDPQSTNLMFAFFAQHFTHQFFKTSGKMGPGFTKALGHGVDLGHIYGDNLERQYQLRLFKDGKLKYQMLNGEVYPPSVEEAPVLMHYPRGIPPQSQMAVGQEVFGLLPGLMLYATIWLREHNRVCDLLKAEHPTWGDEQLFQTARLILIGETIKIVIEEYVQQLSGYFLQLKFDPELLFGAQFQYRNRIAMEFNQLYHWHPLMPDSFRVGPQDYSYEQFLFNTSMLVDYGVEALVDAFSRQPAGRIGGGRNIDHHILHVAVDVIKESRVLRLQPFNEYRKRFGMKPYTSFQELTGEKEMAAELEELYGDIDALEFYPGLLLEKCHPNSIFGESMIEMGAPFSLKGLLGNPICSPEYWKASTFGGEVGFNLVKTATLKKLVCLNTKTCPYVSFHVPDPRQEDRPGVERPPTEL
In short: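 COX-1 enzyme was prepared in-house from ram seminal vesicles. Activity was monitored in a micro oxygen chamber using an oxygen electrode attached to a biological oxygen monitor.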

[3] = Antioxidant activity assessed as redox reaction between compound and MTT in DMSO measured after 6 hrs; type: functional
In short: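 Reduction of MTT to formazan was read on a microplate reader. Results are reported as 50% inhibitory concentrations, mean ± SEM (n = 2).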

[4] = target: T2, Prostaglandin G/H synthase 2 (Homo sapiens, UniProt P35354); experiment: Inhibition of human COX2 expressed in insect cells using arachidonic acid as substrate pretreated for 3 mins followed by substrate addition measured immediately; type: cell-based
T2 sequence (P35354 whole entry): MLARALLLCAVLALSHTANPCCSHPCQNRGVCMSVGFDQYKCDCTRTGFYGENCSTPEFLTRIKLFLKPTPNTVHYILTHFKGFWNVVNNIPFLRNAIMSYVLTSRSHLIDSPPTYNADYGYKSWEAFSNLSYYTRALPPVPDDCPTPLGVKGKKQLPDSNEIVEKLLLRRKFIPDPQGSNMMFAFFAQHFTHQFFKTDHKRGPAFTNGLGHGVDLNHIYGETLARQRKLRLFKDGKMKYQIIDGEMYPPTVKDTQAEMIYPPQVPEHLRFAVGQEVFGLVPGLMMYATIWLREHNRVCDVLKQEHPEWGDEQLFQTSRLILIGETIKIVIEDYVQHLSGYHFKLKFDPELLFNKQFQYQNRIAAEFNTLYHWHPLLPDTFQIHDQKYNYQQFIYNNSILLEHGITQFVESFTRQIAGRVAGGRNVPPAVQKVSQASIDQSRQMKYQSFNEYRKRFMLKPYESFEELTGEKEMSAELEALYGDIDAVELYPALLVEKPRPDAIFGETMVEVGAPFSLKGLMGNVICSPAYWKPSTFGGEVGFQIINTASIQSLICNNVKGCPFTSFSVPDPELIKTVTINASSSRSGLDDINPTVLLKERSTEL

Row | IC50 [1] | IC50 ([4]; read-out: IC50) | SMILES | IC50 [3] | also measured
1 | 114 µM |  | CC(=O)OC1C2OC(CC(C)=CC2=O)C1(O)C=C(C)C (centres undefined) | 67.1 µM | IC50 [2]: Not Active; IC50 [4]: Not Active
2 | 43 µM | 34.6 µM | CCC(C)C(C(=O)O)N(C(=O)C(N)CC(C)C)C(C(=O)O)C(C)CC (centres undefined) | 48.6 µM | IC50 [2]: Not Active
3 | 86.1 µM | 56.4 µM | COc1ccc2ccc(=O)oc2c1C/C=C(\C)COC(=O)CC(C)C | 128 µM | IC50 ([2]; read-out: IC50): 47.7 µM
4 | 62.6 µM | 45.3 µM | COc1ccc2ccc(=O)oc2c1C/C=C(\C)COC(=O)C=C(C)C | 122 µM | IC50 ([2]; read-out: IC50): 36.8 µM
5 |  |  | O=C1O[C@H]([C@@H](O)CO)C(O)=C1O [ASCORBIC ACID] | 142 µM | 
6 |  |  | CC(=O)Oc1ccccc1C(=O)O [ASPIRIN] |  | IC50 [4]: Not Active
7 | 6.9 µM |  | Cc1cc(C(C)(C)C)c(O)c(C(C)(C)C)c1 [BUTYLATED HYDROXYTOLUENE] |  | 
8 | 10 µM |  | CC(C)(C)c1cc(O)ccc1O [E319] | 150 µM | 
9 | 63.7 µM |  | CC(C)=CCOc1c2ccoc2cc2oc(=O)ccc12 [ISOIMPERATORIN] |  | 
10 | 97.7 µM |  | O=C(O)CC(O)C(=O)O (centres undefined) [MALIC ACID] |  | 
11 | 74.8 µM |  | CC1(C)O[C@H]1COc1c2ccoc2cc2oc(=O)ccc12 [OXYPEUCEDANIN] |  | 

Row | SMILES | IC50 [1] | IC50 ([4]; read-out: IC50) | IC50 [3] | also measured
12 | O=C(O)C(O)Cc1ccccc1 (centres undefined) | 161 µM |  |  | 
13 | COc1ccc2cc([C@H](C)C(=O)O)ccc2c1 [NAPROXEN] |  | 52.2 µM |  | 
14 | COc1ccc2ccc(=O)oc2c1CC=C(C)C [OSTHOLE] | 120 µM | 81.1 µM |  | IC50 ([2]; read-out: IC50): 52.5 µM
